Tests used:
[1] = Growth inhibition of NCI60 cells; assay type: functional; settings: Homo sapiens; for CC50: read-out: LC50 (the source's name)
Outline: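 Run in the NCI in vitro 60 human cancer cell line panel. Potency is given as mean GI50 and mean LC50 (µM) across the panel. Individual lines with LC50 below 1 µM are reported separately.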

HCT-116 = assay: Growth inhibition of human HCT116 cells after 72 hrs by MTT assay; assay type: functional, cell-based; settings: HCT-116, 72 h, read-out: LC50 (the source's name)
Outline: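 Human cancer cells given 72 h continuous drug exposure, growth measured by MTT assay; part of a preliminary five-line screen (colon HCT-116, HT29; breast MCF-7, MDA 468; non-small cell lung A549).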

CAKI-1 = assay: Growth inhibition of human CAKI1 cells after 72 hrs by MTT assay; assay type: functional; settings: CAKI-1, 72 h, read-out: LC50 (the source's name)
[2] = Growth inhibition of human LOXIMV1 cells after 72 hrs by MTT assay; assay type: functional; settings: LOX IMV1, 72 h, read-out: LC50 (the source's name)
ACHN = assay: Growth inhibition of human ACHN cells after 72 hrs by MTT assay; assay type: functional; settings: read-out: LC50 (the source's name)
SK-MEL-5 = assay: Growth inhibition of human SKMEL5 cells after 72 hrs by MTT assay; assay type: functional; settings: SK-MEL-5, 72 h, read-out: LC50 (the source's name)
BT-549 = assay: Growth inhibition of human BT549 cells after 72 hrs by MTT assay; assay type: functional; settings: BT-549, 72 h, read-out: LC50 (the source's name)
A498 = assay: Growth inhibition of human A498 cells after 72 hrs by MTT assay; assay type: functional; settings: A498, 72 h, read-out: LC50 (the source's name)

SMILES | GI50 [1] [nM] | CC50 [1] [nM] | CC50 (HCT-116) [nM] | CC50 (CAKI-1) [nM] | CC50 [2] [nM] | CC50 (ACHN) [nM] | CC50 (SK-MEL-5) [nM] | CC50 (BT-549) [nM] | CC50 (A498) [nM]
O=C1C=CC(O)(c2nc3ccccc3s2)C=C1 | 230 | 3390 | – | – | – | – | – | – | –
O=C1C=CC(O)(c2cc3ccccc3n2S(=O)(=O)c2ccccc2)C=C1 | 39 | 2950 | 30 | 50 | – | – | – | – | –
Cc1ccc(S(=O)(=O)n2c(C3(O)C=CC(=O)C=C3)cc3ccccc32)cc1 | 110 | 7240 | < 10 | – | < 10 | 40 | – | – | –
O=C1C=CC(O)(c2cc3ccccc3n2S(=O)(=O)c2cccnc2)C=C1 | 410 | 14100 | 290 | – | – | – | – | – | –
COC(=O)CCc1ccc(S(=O)(=O)n2c(C3(O)C=CC(=O)C=C3)cc3ccccc32)cc1 | 680 | 22900 | 20 | – | – | – | 600 | – | –
COC(=O)CCc1ccc(S(=O)(=O)n2c(C3(O)C=CC(=O)C=C3)cc3ccc(F)cc32)cc1 | 500 | 10500 | 720 | – | 810 | – | – | 740 | –
O=C1C=CC(O)(c2cc3ccc(F)cc3n2S(=O)(=O)c2ccc(CCC(=O)O)cc2)C=C1 | 2500 | 29500 | – | – | – | – | – | – | –
CN(C)c1cccc2c(S(=O)(=O)n3c(C4(O)C=CC(=O)C=C4)cc4ccccc43)cccc12 | 190 | 13200 | – | – | – | 410 | – | – | 60
O=C1C=CC(O)(c2cc3ccccc3n2S(=O)(=O)c2ccc(CCC(=O)O)cc2)C=C1 | 2340 | 23400 | – | – | – | – | – | – | –
CCOC(=O)Nc1ccc(S(=O)(=O)n2c(C3(O)C=CC(=O)C=C3)cc3ccccc32)cc1 | 190 | 7580 | 295 | – | – | 600 | – | – | –
O=C1C=CC(O)(c2cc3cnccc3n2S(=O)(=O)c2ccccc2)C=C1 | 340 | 13800 | 930 | 470 | – | – | – | – | –
Cc1ccc(S(=O)(=O)n2c(C3(O)C=CC(=O)C=C3)cc3ccncc32)cc1 | 170 | 5750 | < 10 | – | 60 | 50 | – | – | –
O=C1C=CC(O)(c2cc3ccc(F)cc3n2S(=O)(=O)c2ccccc2)C=C1 | 16 | 2240 | – | – | – | – | – | – | –
